ChEMBL document CHEMBL4196006, “Aryl thiosemicarbazones for the treatment of trypanosomatidic infections” (Eur J Med Chem, 2018)
Calls of active or inactive are those of the source. The rule behind the calls is not given here.

How the values were obtained:
CYP2C9 = CYP2C9 (Homo sapiens, UniProt P11712); experiment: Inhibition of human microsomal CYP2C9 expressed in baculovirus infected BTI-TN-5B1-4 cells at 10 uM incubated for 30 mins by luciferase assay relative to control; assay type: ADME
In short: (§1)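 CYP1A2, 2C9, 2C19, 2D6 and 3A4 in microsomes from baculovirus-infected insect cells, each with a P450-Glo luminogenic substrate. Inhibition read as loss of light; single-point at 10 μM, triplicate.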

Trypanosoma brucei [1] = experiment: Potentiation of methotrexate-induced antitrypanosomal activity against Trypanosoma brucei Lister 427 bloodstream form at 10 uM after 72 hrs by resazurin dye-based assay relative to control; assay type: functional
[2] = Cytotoxicity against human U2OS cells assessed as viable cells at 50 uM after 72 hrs by MTT assay relative to control; assay type: cell-based; conditions: read-out: Activity
Trypanosoma brucei [3] = experiment: Antitrypanosomal activity against Trypanosoma brucei Lister 427 bloodstream form at 10 uM after 72 hrs by resazurin dye-based assay relative to control; assay type: functional
[4] = Cytotoxicity against human 786-O cells assessed as inhibition of mitochondrial viability at 10 uM after 6 hrs by CMXRos staining based assay relative to control; assay type: cell-based, 786-0; conditions: read-out: INH
In short: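 Mitochondrial toxicity monitored by MitoTracker Red CMXRos uptake and high-content imaging; compound at 10 μM, triplicate.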

[5] = Cytotoxicity against human A549 cells assessed as growth inhibition at 10 uM after 48 hrs by CellTiter-Glo assay relative to control; values are per cent of control; conditions: A549 cells
Aurora kinase B = Aurora kinase B (Homo sapiens, UniProt Q96GD4); experiment: Inhibition of recombinant full-length human aurora B kinase expressed in baculovirus system at 10 uM using MBP as substrate incubated for 45 mins by ADP-glo kinase assay; conditions: probe MBP
Sequence of Aurora kinase B (Q96GD4 whole entry): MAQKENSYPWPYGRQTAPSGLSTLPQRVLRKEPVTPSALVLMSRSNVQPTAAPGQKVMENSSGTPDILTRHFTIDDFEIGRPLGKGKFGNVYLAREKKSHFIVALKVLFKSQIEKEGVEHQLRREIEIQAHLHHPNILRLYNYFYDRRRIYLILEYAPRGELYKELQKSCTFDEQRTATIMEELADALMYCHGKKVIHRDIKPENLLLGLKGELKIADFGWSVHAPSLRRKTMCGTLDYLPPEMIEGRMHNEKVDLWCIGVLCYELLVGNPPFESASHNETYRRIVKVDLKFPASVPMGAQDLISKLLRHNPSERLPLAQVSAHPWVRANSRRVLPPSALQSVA
In short: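 Aurora B activity measured as ADP formation via coupled luciferase ADP-Glo luminescence; single-point at 10 μM, triplicate.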

Leishmania infantum = experiment: Antileishmanial activity against Leishmania infantum amastigote form assessed as parasite growth inhibition at 50 uM after 72 hrs by steady-Glo reagent based assay relative to control; assay type: functional
In short: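 Intramacrophage L. infantum amastigotes in THP-1-derived macrophages, tested at 50 μM or in dose-response. Plates held 72 h at 37 °C, 5% CO2. Medium was replaced by PBS, macrophages lysed, and parasites read by Steady-Glo luminescence. High-content imaging gave host cell number, infection ratio (infected/total cells) and parasites per infected cell. Values are means of at least two independent experiments.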

Trypanosoma brucei [6] = experiment: Antitrypanosomal activity against Trypanosoma brucei Lister 427 bloodstream form assessed as parasite growth inhibition at 50 uM after 72 hrs by SYBR Green assay relative to control; assay type: functional; conditions: for inhibition of growth at 50 µM: Lister 427, 72 h, read-out: GI
[7] = target: T1, Pteridine reductase 1 (Leishmania major) (UniProt Q01782); experiment: Inhibition of Leishmania major PTR1 at 50 uM using H2B as substrate in presence of NADPH by photometric analysis relative to control
T1 sequence (whole entry): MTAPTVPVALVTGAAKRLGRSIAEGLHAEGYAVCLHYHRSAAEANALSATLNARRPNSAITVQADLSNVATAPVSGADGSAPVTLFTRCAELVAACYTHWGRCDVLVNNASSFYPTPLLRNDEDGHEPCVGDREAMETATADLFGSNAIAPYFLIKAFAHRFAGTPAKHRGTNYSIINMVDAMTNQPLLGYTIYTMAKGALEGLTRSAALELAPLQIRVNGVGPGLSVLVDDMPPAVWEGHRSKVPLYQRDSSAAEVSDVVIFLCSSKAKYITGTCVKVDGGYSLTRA

[8] = Cytotoxicity against human WI38 cells assessed as growth inhibition at 10 uM after 48 hrs by CellTiter-Glo assay relative to control; values are per cent of control; conditions: WI38 cells
Trypanosoma brucei [9] = experiment: Potentiation of methotrexate-induced antitrypanosomal activity against Trypanosoma brucei Lister 427 bloodstream form at 10 uM after 72 hrs by resazurin dye-based assay; assay type: functional
[10] = Cytotoxicity against human THP1 cells assessed as viable cells at 100 uM after 72 hrs by MTT assay relative to control; assay type: cell-based, THP-1; conditions: read-out: Activity
In short: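 THP-1-derived macrophages exposed to compounds for 72 h, tested at 100 μM or in dose-response; viability read by MTT colorimetric assay.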

[11] = Selectivity index, ratio of CC50 for human U2OS cells to EC50 for Trypanosoma cruzi amastigote form; assay type: toxicity; conditions: read-out: Ratio CC50/EC50
In short: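 Selectivity index = CC50 in the human host or cytotoxicity cell line divided by parasite EC50.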

[12] = target: T2, Pteridine reductase, putative (Trypanosoma brucei) (UniProt Q581W1); experiment: Inhibition of Trypanosoma brucei PTR1 at 50 uM using H2B as substrate in presence of NADPH by photometric analysis relative to control
T2 sequence (whole entry): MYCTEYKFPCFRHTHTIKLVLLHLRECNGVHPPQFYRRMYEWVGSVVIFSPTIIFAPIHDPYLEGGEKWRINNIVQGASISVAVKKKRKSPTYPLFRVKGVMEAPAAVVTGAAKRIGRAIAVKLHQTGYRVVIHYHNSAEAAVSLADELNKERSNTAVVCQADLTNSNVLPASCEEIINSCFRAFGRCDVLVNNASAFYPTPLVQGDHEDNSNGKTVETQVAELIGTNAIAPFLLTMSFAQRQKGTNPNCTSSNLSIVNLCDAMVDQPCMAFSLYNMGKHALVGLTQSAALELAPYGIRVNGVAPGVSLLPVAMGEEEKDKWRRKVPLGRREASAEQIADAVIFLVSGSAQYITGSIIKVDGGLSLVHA

CYP1A2 = target: T3, CYP1A2 (Homo sapiens, UniProt P05177); experiment: Inhibition of human microsomal CYP1A2 expressed in baculovirus infected BTI-TN-5B1-4 cells at 10 uM incubated for 30 mins by luciferase assay relative to control; assay type: ADME; in short: as §1
T3 sequence (P05177 whole entry): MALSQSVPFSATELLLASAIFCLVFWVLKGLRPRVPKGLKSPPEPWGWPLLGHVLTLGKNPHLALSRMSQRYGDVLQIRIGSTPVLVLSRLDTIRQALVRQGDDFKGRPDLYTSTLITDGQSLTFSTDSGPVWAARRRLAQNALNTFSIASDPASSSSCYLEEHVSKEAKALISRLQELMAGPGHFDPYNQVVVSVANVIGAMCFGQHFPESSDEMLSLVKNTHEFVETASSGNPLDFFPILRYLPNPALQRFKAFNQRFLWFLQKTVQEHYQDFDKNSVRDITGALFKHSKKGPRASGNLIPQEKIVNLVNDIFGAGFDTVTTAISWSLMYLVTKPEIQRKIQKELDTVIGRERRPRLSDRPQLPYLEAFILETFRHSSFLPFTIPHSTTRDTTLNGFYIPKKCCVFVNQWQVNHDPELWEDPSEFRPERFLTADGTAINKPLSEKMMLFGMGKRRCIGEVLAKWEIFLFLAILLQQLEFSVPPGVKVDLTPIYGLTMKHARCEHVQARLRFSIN

CYP3A4 = CYP3A4 (Homo sapiens, UniProt P08684); experiment: Inhibition of human microsomal CYP3A4 expressed in baculovirus infected BTI-TN-5B1-4 cells at 10 uM incubated for 30 mins by luciferase assay relative to control; assay type: ADME; in short: as §1
Sequence of CYP3A4 (P08684 whole entry): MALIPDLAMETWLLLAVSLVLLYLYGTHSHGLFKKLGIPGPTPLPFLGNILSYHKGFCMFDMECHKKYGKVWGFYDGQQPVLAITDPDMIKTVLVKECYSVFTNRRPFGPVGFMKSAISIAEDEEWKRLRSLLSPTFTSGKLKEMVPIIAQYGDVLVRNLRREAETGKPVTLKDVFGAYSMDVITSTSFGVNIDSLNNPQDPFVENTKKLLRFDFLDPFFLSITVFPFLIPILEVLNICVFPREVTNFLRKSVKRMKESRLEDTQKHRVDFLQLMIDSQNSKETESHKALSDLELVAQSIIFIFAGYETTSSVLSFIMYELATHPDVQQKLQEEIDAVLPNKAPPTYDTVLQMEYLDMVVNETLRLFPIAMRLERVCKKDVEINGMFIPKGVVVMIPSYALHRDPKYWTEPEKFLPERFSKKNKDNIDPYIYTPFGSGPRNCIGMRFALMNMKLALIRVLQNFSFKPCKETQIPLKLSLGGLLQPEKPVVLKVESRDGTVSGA

Trypanosoma cruzi [13] = experiment: Antitrypanosomal activity against Trypanosoma cruzi amastigote form infected in human U2OS cells assessed as parasite growth inhibition at 50 uM after 72 hrs relative to control; assay type: functional; conditions: read-out: GI
In short: (§2)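 U2OS monolayers grown for 24 h, then infected with tissue-derived trypomastigotes of T. cruzi Y strain. Compounds were added 24 h after infection at 50 μM (single-point) or in dose-response, with 72 h exposure. Plates were fixed, stained and analysed by high-content imaging; activity was normalized to infected and non-infected controls. Means of at least two experiments; benznidazole as reference.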

Trypanosoma cruzi [14] = experiment: Antitrypanosomal activity against Trypanosoma cruzi amastigote form infected in human U2OS cells assessed as parasite growth inhibition after 72 hrs; assay type: functional, organism-based; in short: as §2
CYP2D6 = CYP2D6 (Homo sapiens, UniProt P10635); experiment: Inhibition of human microsomal CYP2D6 expressed in baculovirus infected BTI-TN-5B1-4 cells at 10 uM incubated for 30 mins by luciferase assay relative to control; assay type: ADME; in short: as §1
Sequence of CYP2D6 (P10635 whole entry): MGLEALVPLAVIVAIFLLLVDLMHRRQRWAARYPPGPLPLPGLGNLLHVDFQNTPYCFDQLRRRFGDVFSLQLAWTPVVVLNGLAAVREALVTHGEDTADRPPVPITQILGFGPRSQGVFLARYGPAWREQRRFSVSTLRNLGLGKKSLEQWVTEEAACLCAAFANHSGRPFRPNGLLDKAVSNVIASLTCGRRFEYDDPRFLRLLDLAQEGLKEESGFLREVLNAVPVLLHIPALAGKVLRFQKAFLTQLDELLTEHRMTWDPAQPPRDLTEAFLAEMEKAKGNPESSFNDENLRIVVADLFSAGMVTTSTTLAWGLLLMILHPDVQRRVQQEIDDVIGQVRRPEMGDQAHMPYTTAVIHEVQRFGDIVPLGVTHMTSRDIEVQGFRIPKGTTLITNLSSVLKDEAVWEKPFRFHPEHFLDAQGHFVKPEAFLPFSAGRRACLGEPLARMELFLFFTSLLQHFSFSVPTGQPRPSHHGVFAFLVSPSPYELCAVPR

CYP2C19 = CYP2C19 (Homo sapiens, UniProt P33261); experiment: Inhibition of human microsomal CYP2C19 expressed in baculovirus infected BTI-TN-5B1-4 cells at 10 uM incubated for 30 mins by luciferase assay relative to control; assay type: ADME; in short: as §1
Sequence of CYP2C19 (P33261 whole entry): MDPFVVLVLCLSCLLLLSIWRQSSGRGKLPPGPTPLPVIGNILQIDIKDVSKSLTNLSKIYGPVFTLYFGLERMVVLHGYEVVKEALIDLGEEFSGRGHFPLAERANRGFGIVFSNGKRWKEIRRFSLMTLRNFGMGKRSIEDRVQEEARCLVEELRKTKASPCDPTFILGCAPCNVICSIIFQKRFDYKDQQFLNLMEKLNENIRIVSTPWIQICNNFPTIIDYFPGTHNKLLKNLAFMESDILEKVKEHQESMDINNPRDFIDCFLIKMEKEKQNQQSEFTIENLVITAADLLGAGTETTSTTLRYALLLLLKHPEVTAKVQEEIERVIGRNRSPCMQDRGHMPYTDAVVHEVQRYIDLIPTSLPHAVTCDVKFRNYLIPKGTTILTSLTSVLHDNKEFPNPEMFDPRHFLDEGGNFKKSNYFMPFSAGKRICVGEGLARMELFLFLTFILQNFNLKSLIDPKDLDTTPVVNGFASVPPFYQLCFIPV

hERG (KCNH2) = hERG (KCNH2) (Homo sapiens, UniProt Q12809); experiment: Inhibition of human ERG at 10 uM incubated for 2 hrs by fluorescence polarisation assay relative to control
Sequence of hERG (KCNH2) (Q12809 whole entry): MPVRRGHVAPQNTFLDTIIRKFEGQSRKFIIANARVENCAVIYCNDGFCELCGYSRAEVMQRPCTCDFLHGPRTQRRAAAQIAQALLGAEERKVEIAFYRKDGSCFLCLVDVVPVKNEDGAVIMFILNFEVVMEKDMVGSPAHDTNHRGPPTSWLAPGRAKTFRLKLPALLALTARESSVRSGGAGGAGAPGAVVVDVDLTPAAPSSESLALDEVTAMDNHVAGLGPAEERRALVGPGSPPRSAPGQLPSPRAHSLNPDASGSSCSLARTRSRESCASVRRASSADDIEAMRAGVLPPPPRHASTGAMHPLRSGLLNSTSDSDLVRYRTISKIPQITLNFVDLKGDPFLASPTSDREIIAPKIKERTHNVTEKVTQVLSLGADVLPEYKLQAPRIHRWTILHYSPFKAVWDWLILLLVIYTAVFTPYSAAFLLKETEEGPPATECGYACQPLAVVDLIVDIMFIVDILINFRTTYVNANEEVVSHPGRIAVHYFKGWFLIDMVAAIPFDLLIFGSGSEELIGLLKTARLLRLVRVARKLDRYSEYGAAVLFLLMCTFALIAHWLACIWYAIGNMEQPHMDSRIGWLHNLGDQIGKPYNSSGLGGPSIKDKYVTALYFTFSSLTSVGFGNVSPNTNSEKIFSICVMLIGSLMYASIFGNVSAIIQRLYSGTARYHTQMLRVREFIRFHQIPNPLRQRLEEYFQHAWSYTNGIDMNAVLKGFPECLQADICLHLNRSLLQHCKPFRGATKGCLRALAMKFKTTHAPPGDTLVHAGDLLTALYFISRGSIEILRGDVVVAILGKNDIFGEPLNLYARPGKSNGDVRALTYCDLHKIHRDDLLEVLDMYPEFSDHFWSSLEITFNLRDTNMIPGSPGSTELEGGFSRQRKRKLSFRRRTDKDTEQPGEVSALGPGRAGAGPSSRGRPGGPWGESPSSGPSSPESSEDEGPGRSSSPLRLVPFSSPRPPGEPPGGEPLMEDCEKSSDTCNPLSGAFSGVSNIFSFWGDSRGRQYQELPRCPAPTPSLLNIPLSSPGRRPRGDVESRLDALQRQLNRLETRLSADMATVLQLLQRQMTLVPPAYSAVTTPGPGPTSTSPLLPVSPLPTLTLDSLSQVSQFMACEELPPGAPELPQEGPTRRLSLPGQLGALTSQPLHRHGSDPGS

[15] = Cytotoxicity against human U2OS cells assessed as decrease in viable cells after 72 hrs by cell number count in anti-T. cruzi high content imaging assay; conditions: U2OS cells
Trypanosoma brucei [16] = experiment: Antitrypanosomal activity against Trypanosoma brucei Lister 427 bloodstream form after 72 hrs by SYBR Green assay; assay type: functional, organism-based; conditions: Lister 427, 72 h

Sequence of CYP2C9 (P11712 whole entry): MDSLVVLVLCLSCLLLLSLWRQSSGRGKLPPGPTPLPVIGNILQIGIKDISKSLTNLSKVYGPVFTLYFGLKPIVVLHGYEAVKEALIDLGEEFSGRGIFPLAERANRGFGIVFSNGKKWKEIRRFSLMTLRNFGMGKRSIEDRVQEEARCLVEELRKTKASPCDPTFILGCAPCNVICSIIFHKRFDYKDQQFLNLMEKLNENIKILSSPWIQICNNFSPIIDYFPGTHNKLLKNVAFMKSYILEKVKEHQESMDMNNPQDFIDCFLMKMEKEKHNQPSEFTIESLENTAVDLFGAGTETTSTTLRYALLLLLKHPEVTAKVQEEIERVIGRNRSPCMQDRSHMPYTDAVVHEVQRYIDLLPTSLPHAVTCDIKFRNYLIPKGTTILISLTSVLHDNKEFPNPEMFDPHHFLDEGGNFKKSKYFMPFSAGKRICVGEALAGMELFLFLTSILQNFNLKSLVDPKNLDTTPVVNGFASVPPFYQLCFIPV

N/C(S)=N/N=C/c1cccc(Br)c1
inhibition at 0.5 h, 10 µM (CYP2C9): -7.51%
Activity (Trypanosoma brucei [1]): 61.17%
viability at 72 h, 50 µM [2]: 57.3%
Activity (Trypanosoma brucei [3]): 0.83%
cytotoxicity at 6 h, 10 µM [4]: 0.71%
cell growth (% of control) at 48 h, 10 µM [5]: 130%
inhibition at 0.75 h, 10 µM (Aurora kinase B): -16.2%
growth inhibition (GI) (Leishmania infantum): inactive
inhibition of growth at 50 µM (Trypanosoma brucei [6]): 44.1%
inhibition [7]: 18.4%
cell growth (% of control) at 48 h, 10 µM [8]: 120%
PF (Trypanosoma brucei [9]): 2.44
viability at 72 h, 100 µM [10]: 79.3%
selectivity ratio [11]: > 1
inhibition [12]: 14.9%
inhibition at 0.5 h, 10 µM (CYP1A2): 66.6%
inhibition at 0.5 h, 10 µM (CYP3A4): -19.8%
inhibition of growth at 50 µM (Trypanosoma cruzi [13]): 90.8%
EC50 (Trypanosoma cruzi [14]): 2.29 µM
inhibition at 0.5 h, 10 µM (CYP2D6): -14.4%
inhibition at 0.5 h, 10 µM (CYP2C19): -35.9%
inhibition at 2 h, 10 µM (hERG (KCNH2)): 10.7%
CC50 at 72 h [15]: > 44 µM

NC(=S)N/N=C/c1ccc(-c2ccccc2)cc1
inhibition at 0.5 h, 10 µM (CYP2C9): 98.4%
Activity (Trypanosoma brucei [1]): 80.67%
viability at 72 h, 50 µM [2]: 116%
Activity (Trypanosoma brucei [3]): 19.33%
cytotoxicity at 6 h, 10 µM [4]: 16.1%
cell growth (% of control) at 48 h, 10 µM [5]: 138%
inhibition at 0.75 h, 10 µM (Aurora kinase B): -35.7%
growth inhibition (GI) (Leishmania infantum): inactive
growth inhibition (GI) (Trypanosoma brucei [6]): inactive
inhibition [7]: 3.57%
cell growth (% of control) at 48 h, 10 µM [8]: 104%
PF (Trypanosoma brucei [9]): 1.85
viability at 72 h, 100 µM [10]: 46.4%
selectivity ratio [11]: > 1
inhibition [12]: inactive
inhibition at 0.5 h, 10 µM (CYP1A2): 76.6%
inhibition at 0.5 h, 10 µM (CYP3A4): -16.1%
inhibition of growth at 50 µM (Trypanosoma cruzi [13]): 95.2%
EC50 (Trypanosoma cruzi [14]): 4.17 µM
inhibition at 0.5 h, 10 µM (CYP2D6): 26.8%
inhibition at 0.5 h, 10 µM (CYP2C19): 32.1%
inhibition at 2 h, 10 µM (hERG (KCNH2)): 38.5%
CC50 at 72 h [15]: > 44 µM

NC(=S)N/N=C/c1ccccc1O
inhibition at 0.5 h, 10 µM (CYP2C9): -6.44%
Activity (Trypanosoma brucei [1]): 62.5%
viability at 72 h, 50 µM [2]: 58%
Activity (Trypanosoma brucei [3]): 17.83%
cytotoxicity at 6 h, 10 µM [4]: -1.49%
cell growth (% of control) at 48 h, 10 µM [5]: 117%
inhibition at 0.75 h, 10 µM (Aurora kinase B): 6.53%
inhibition of growth at 50 µM (Leishmania infantum; read-out: GI): 24.1%
inhibition of growth at 50 µM (Trypanosoma brucei [6]): 97.9%
EC50 (Trypanosoma brucei [16]): 31.5 µM
inhibition [7]: 7.6%
cell growth (% of control) at 48 h, 10 µM [8]: 108%
PF (Trypanosoma brucei [9]): 1.49
viability at 72 h, 100 µM [10]: 54.7%
inhibition [12]: 13.7%
inhibition at 0.5 h, 10 µM (CYP1A2): 18.6%
inhibition at 0.5 h, 10 µM (CYP3A4): -4.38%
inhibition of growth at 50 µM (Trypanosoma cruzi [13]): 86.1%
inhibition at 0.5 h, 10 µM (CYP2D6): -18.9%
inhibition at 0.5 h, 10 µM (CYP2C19): -20.6%
inhibition at 2 h, 10 µM (hERG (KCNH2)): 4.46%
